In the library only some 1.9% were active in any assay of this set; here they are far more common.
M5 antag – CHRM5 antagonism in calcium assay. CHO-hM5 cells, Fluo-8 calcium fluorescence, ACh EC80. P08912. inhibition, % at 3 µM. actives 0.59% (n = 360,000);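 active means inhibition above a per-plate cutoff, the mean of that plate's test compounds plus 3 SD, cut at about 27% in these data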;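 further: 0% = acetylcholine EC80 with DMSO and 100% = DMSO without agonist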
CHRM4 PAM – potentiates acetylcholine response at human M4 receptor | P08173 | actives 0.4% (n = 360,000) | activation, % at 3 µM | CHO-K1 hM4/Gqi5, Fluo-8 calcium fluorescence, ACh EC20; 0% = ACh EC20, 100% = maximal ACh;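 active means activation above its plate's cutoff, the mean activation of sample wells plus 3 SD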
Target sequence (P08173 whole entry, looked up): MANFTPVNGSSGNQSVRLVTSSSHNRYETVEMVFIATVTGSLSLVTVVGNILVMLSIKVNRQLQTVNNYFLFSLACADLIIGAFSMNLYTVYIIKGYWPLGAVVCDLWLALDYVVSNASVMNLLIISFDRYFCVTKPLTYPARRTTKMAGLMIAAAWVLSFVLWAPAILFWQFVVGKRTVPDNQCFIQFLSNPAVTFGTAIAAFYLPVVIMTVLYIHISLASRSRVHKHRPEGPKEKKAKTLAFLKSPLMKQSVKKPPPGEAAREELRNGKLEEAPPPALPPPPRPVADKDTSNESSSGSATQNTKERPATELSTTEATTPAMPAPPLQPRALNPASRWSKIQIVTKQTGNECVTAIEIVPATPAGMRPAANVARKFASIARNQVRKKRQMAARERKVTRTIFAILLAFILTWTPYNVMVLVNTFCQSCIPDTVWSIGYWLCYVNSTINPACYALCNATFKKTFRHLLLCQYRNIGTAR
M5 ag – agonists of human muscarinic M5 receptor (CHRM5); P08912; CHO-K1 hM5 cells, Fluo-8 calcium fluorescence; 0% DMSO wells, 100% maximal acetylcholine response; activation, % at 3 µM; actives 0.19% (n = 360,000); AID 624037;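 active means activation above the run's mean over test compounds plus 3 SD, cut at about 23% in these data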;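 further: signal is peak over basal fluorescence ratio across the kinetic read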
CHRM5 PAM – potentiates acetylcholine response at human M5 receptor | P08912 | CHO-K1 hM5, Fluo-8 calcium, ACh EC20 PAM; 0% = ACh EC20, 100% = ACh EC100 | activation, % at 3 µM | actives 0.3% (n = 360,000);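 active means activation above the run cutoff, the mean activation of all test compounds plus 3 SD, cut at about 18% in these data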
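System: CHO-K1 hM5 cells. Reagent: acetylcholine, EC20 level. Compound dosing: single dose, 3 µM nominal final test concentration. Timing: Post-acetylcholine fluorescence recording 140 s. Detection: Fluo-8 calcium fluorescence. Read-out: % activation, ACh-normalized. Benchmarks: ACh EC20 and EC100 wells. Repeats: singlicate, one well per test compound.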
CHRM4 agonist – CHRM4 agonism in calcium assay; activation, % at 3 µM; CHO-K1 hM4/Gqi5, Fluo-8 calcium fluorescence; vehicle 0%, full acetylcholine response 100%; actives 0.14% (n = 360,000); AID 624127;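 active means activation above the run mean over all test wells plus 3 SD, cut at about 32% in these data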;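 further: peak over basal fluorescence ratio per well then scaled between controls; 0% = DMSO wells and 100% = acetylcholine at EC100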
CHRM4 antagonist – blocks acetylcholine activation of human M4 receptor; P08173; CHO-hM4 cells, ACh EC80, Fluo-8 calcium fluorescence; inhibition, % at 3 µM; actives 0.73% (n = 360,000); AID 624125;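 active means inhibition above its plate's cutoff, the mean inhibition of sample wells plus 3 SD, cut at about 27% in these data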;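 further: 0% = acetylcholine EC80 with DMSO and 100% = DMSO without agonist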
The depositor's hits bear a star.

SMILES | M5 antag | CHRM4 PAM | M5 ag | CHRM5 PAM | CHRM4 agonist | CHRM4 antagonist
CC(=NNc1nc2ccccc2s1)c1ccncn1 | 15.4 | -2.4 | 13.7 | -0.5 | 23.0 | 58.2*
CCCc1cnc(Nc2nc(C(N)Cc3ccc(OC)cc3)cs2)nc1 (stereo not drawn) | 11.9 | -5.5 | 6.5 | -0.4 | 5.5 | 2.1
O=C1CCCC(=NNC(=O)c2cc3ccccc3cc2O)C1 | -2.0 | 4.8 | 26.3* | -1.3 | 6.2 | 3.3
COc1ccc(-c2cc(C(=O)N3CCCCCC3)c3ccccc3n2)c(OC)c1 | 7.4 | -6.4 | 1.0 | -15.7 | 12.1 | 8.6
COc1cccc(N2CCN(C(=S)Nc3cc(C)cc(C)c3)CC2)c1 | -7.5 | 15.5 | 0.8 | 3.1 | 1.6 | -6.9
Fc1ccccc1CNC(=S)Nc1cccc(C(F)(F)F)c1 | 27.2* | -23.2 | 6.1 | -20.1 | 13.9 | 9.0
O=C(CC1C(=O)NCCN1Cc1cccc(F)c1)NCCCN1CCCC1=O (stereo not drawn) | -16.7 | 3.6 | -1.4 | 13.2 | 0.9 | -3.3
CCN1C(=O)[C@H]2[C@@H](c3ccc(-c4ccccc4)cc3)N[C@@](Cc3ccccc3)(C(=O)OC)[C@H]2C1=O | 5.4 | 16.7 | -2.0 | 1.3 | 0.4 | -14.2
CC(=O)OCC(=O)[C@@]1(OC(C)=O)[C@@H](C)C[C@H]2[C@@H]3C[C@H](F)C4=CC(=O)C=C[C@]4(C)[C@@]3(F)[C@@H](O)C[C@@]21C | 9.1 | -15.3 | -0.5 | -15.7 | 1.4 | 41.3*
CC(=NNc1nc2ccccc2o1)c1cc2ccccc2cn1 | 27.8* | -0.3 | 8.3 | -15.9 | 10.6 | 33.4*
N#Cc1ccccc1Oc1ccccc1C=O | 4.5 | 3.8 | 5.1 | 10.4 | 0.0 | 8.0
Cc1ccc(NC(=O)/C(C#N)=C(\N)C(Cl)(Cl)Cl)nc1 | -0.1 | 0.9 | -3.6 | 3.4 | 0.6 | -1.6
COc1ccc2nc(C)cc(Nc3ccc(C)cc3)c2c1 | 5.2 | -4.6 | -3.2 | -3.6 | 0.8 | -1.1
CC(=O)Nc1cccc(/C(C)=N/NC(=O)c2ccc3c(c2)OCO3)c1 | -1.5 | -1.9 | -2.4 | 1.3 | 2.5 | 3.6
O=[N+]([O-])c1cccc(OCCCN2CCC(Cc3ccccc3)CC2)c1 | 5.7 | -16.7 | -25.2 | -31.9 | 13.9 | 38.1*
CCOc1cc(/C=N/NC(=O)Cc2ccc(C(F)(F)F)cc2[N+](=O)[O-])c(Br)cc1OC | -8.3 | 9.1 | 0.7 | 21.9* | 0.2 | -14.4
COc1ccc(Nc2cc(C)nc(N3CCN(C(=O)c4ccc5c(c4)OCO5)CC3)n2)cc1 | 0.3 | 3.1 | 1.6 | 7.2 | -0.4 | 3.4
O=S1(=O)CC(N2CCN(c3ncccn3)CC2)CN1Cc1ccc(F)cc1 (stereo not drawn) | 9.2 | 1.2 | 1.0 | -4.8 | 0.4 | -11.6
C[C@H]1CN([C@@H](C)CO)C(=O)c2cccc(NC(=O)Nc3ccc(C(F)(F)F)cc3)c2O[C@H]1CN(C)C | -5.0 | 16.5 | 2.1 | 20.5* | 0.5 | -0.8
Brc1cnc(N2CCCC2)nc1N1CCOCC1 | 4.8 | 10.9 | -2.6 | -0.8 | 0.0 | 27.3*
CCOC(=O)CSc1nc(C)c2cccc(C)c2n1 | -5.1 | 7.7 | -0.4 | 19.2* | 0.5 | -7.9
COC(=O)c1ccc(/C=C/C(=O)OCC(=O)Nc2sccc2C(N)=O)cc1 | 27.0* | -9.4 | 6.7 | -34.7 | 23.4 | 45.3*
O=C(c1ccccc1)N1CCN(C(=O)c2ccc3c(c2)OCCO3)CC1 | 6.5 | -4.9 | 3.2 | 4.7 | 0.3 | 7.0
COc1cccc(Nc2nc(C(N)Cc3ccc(F)cc3)cs2)n1 (stereo not drawn) | 1.7 | 6.2 | 11.1 | 4.4 | 35.1* | 13.8
OC1C(O)C(O)C(O)C(O)C1O (stereo not drawn) | -10.4 | 6.0 | 0.1 | 6.0 | 0.3 | -31.2
SMILES | M5 antag | CHRM4 PAM | M5 ag | CHRM5 PAM | CHRM4 agonist | CHRM4 antagonist
O=C1CCCc2c1nc(-c1ccc(F)cc1)n2O | -11.4 | 19.9 | 4.5 | 20.5* | 0.7 | 8.9
CN(C)CCCN(C(=O)CCc1ccccc1)c1nc2ccc(Br)cc2s1 | 5.8 | -27.5 | -3.1 | 2.0 | 33.8* | 52.7*
CC(=O)Nc1ccc(S(=O)(=O)NCc2ccc(C(=O)NCCN(C)Cc3ccccc3)cc2)cc1 | 10.2 | 0.9 | -1.2 | -4.0 | 0.0 | -7.5
Nc1nonc1-n1nnc(C(=O)N/N=C/c2ccccc2Cl)c1CN1CCOCC1 | 7.1 | 16.4* | -6.6 | -2.3 | 0.1 | -5.9
CCCCOc1ccc(Br)cc1CSC(=N)N | 40.1* | -10.4 | 0.8 | -18.0 | 9.5 | 26.4*
CCOC(=O)N1CCN(C(=O)COC(=O)c2ccc(Cl)nc2)CC1 | 10.1 | 0.0 | -0.4 | 5.3 | 8.8 | -2.3
Cc1cc(N2CCOCC2)ccc1/C=C\[N+](=O)[O-] | 30.8* | -7.2 | 15.9 | 2.4 | 6.1 | 19.6
O=C(Nc1ccccc1)OCCN1CCOCC1 | 12.1 | 1.8 | 1.7 | -1.2 | 0.2 | 1.1
COC(=O)[C@H](Cc1ccccc1)NC(=O)NCCC1=CCCCC1 | 62.8* | -0.1 | -6.1 | -23.3 | 1.9 | 14.2
O=C(CCCC1=NS(=O)(=O)c2ccccc2N1)N1CCN(c2ccc(Cl)cc2)CC1 | 9.4 | -3.4 | 6.0 | -9.9 | 10.7 | -13.3
CCOC(=O)C1(Cc2cccc(OC)c2)CCCN(C(=O)CCN2CCCO2)C1 (stereo not drawn) | 9.1 | -0.3 | -1.6 | -3.5 | 1.2 | -8.1
O=C1C(Cl)=C(Nc2ccc3cn[nH]c3c2)C(=O)c2ccccc21 | 28.5* | -14.6 | -9.0 | -16.5 | -2.4 | 39.1*
C=CCOc1cccc(C(=O)/C=C2/C(=O)Nc3ccccc32)c1 | 21.4 | -14.0 | 11.7 | 4.7 | 7.8 | 23.2
CCOc1ccccc1CNC(=O)C1CCN(S(=O)(=O)N2CCC(C)CC2)CC1 | 3.3 | -3.4 | 0.8 | -2.6 | 2.8 | -0.4
c1ccc([C@H]2CN3C(=N2)Sc2ccccc23)cc1 | 2.5 | 9.3 | 0.7 | 0.5 | 2.2 | -0.2
CCN(CC)CCCN(C(=O)c1cccs1)c1nc(-c2ccc(OC)cc2)cs1 | 8.6 | -20.8 | -5.6 | -16.8 | 5.2 | 19.9
Cc1cccc(C)c1NC(=O)COC(=O)CCc1c[nH]c2ccccc12 | 3.2 | 2.9 | 2.2 | -5.5 | 2.1 | -1.6
COc1ccc(OC)c(C2C=C(C34CC5CC(CC(C5)C3)C4)NC(=S)N2)c1 (stereo not drawn) | 10.6 | -16.7 | -2.9 | -11.0 | -0.6 | 43.1*
Cc1cccc(NC(=O)CCc2ccccc2)c1C | -17.6 | 3.1 | 0.2 | 25.6* | 0.5 | -14.8
CCN(c1ccccc1)S(=O)(=O)c1nnc(NC(=O)C(C)C)s1 | 16.0 | 2.1 | -2.9 | -7.4 | -0.6 | -18.8
Cc1sc2ncnc(NS(=O)(=O)c3ccc(Cl)cc3)c2c1C | 9.3 | 6.1 | 3.0 | 3.6 | 3.2 | -4.8
